Published values from different studies.
Lines come from different studies, so protocols differ.
Organism: Severe acute respiratory syndrome coronavirus 2

SMILES	assay	test system	setting	quantity	result
Cc1cccn2c(=O)c3cc(C(=O)Nc4ccc(N(C)C)cc4)n(C)c3nc12	viral replication	Vero	0.1 µM	inhibition	63.6%
Cc1cc(C)c(N(C)CC(=O)Nc2nc(-c3ccccn3)c[nH]2)c(C)c1	viral replication, inhibitor	Vero C1008	1 µM	inhibition	50.7%
CC(=O)c1cccc(NC(=O)c2cc3c(=O)n4ccccc4nc3n2C)c1	viral replication	Vero	1 nM	inhibition	11.6%
C=C[C@@](C)(/C=C/c1ccc(O)cc1)CCC=C(C)C	cytopathic effect, inhibitor	Vero C1008	12.5 µM	inhibition	0%
CC(/C=C/C=C(\C)c1cc(C(C)(C)C)cc(C(C)(C)C)c1)=C\C(=O)O	viral replication, inhibitor	Vero C1008	1 µM	inhibition	61.6%
COc1ccc(C[C@@H]2c3cc(Oc4cc(C[C@@H]5c6cc(O)c(OC)cc6CCN5C)ccc4O)c(OC)cc3CCN2C)cc1	cytopathic effect, inhibitor	Vero C1008	3.125 µM	inhibition	0%
CCc1ccc(NC(=O)c2cc3c(=O)n4ccccc4nc3n2C)cc1	viral replication	Vero	10 µM	inhibition	95%
CN(CCc1ccc(Cl)c(Cl)c1)CCN1CCCC1	viral replication	Vero C1008	–	IC50	5250 nM
Cc1cc(NC(=O)c2cc3c(=O)n4cccc(C)c4nc3n2C)ccc1Br	viral replication	Vero	1 µM	inhibition	74.7%
CCC(CC)COC(=O)[C@H](C)N[P@](=O)(OC[C@H]1O[C@@](C#N)(c2ccc3c(N)ncnn23)[C@H](O)[C@@H]1O)Oc1ccccc1	viral replication, inhibitor, qPCR	Vero C1008	–	EC50	1130 nM
O=C(/C=C/c1ccc(O)c(O)c1/C=C/c1ccc(O)c(O)c1)O[C@H](Cc1ccc(O)c(O)c1)C(=O)O	cytopathic effect, inhibitor	Vero C1008	25 µM	inhibition	0%
Cn1c(C(=O)Nc2ccc(Cl)cc2)cc2c(=O)n3ccccc3nc21	viral replication	Vero	10 nM	inhibition	8%
CCN(CCO)CCCC(C)Nc1ccnc2cc(Cl)ccc12 (stereo not shown)	viral replication, inhibitor	A549-ACE2	–	IC50	871 nM
Cc1cccc(C)c1OCC(=O)N[C@@H](Cc1ccccc1)[C@@H](O)C[C@H](Cc1ccccc1)NC(=O)[C@H](C(C)C)N1CCCNC1=O	viral replication, inhibitor	Vero C1008	–	EC50	< 100000 nM
Cn1c(C(=O)Nc2ccc3c(c2)OCCO3)cc2c(=O)n3ccccc3nc21	viral replication	Vero	10 µM	inhibition	91.8%
O=C(O[C@@H]1Cc2c(O)cc(O)cc2O[C@@H]1c1cc(O)c(O)c(O)c1)c1cc(O)c(O)c(O)c1	cytopathic effect	Vero C1008	3.125 µM	inhibition	0%
CC(C)(C)[C@]1(O)CCN2C[C@H]3c4ccccc4CCc4cccc(c43)[C@@H]2C1	viral replication, inhibitor	A549-ACE2	–	IC50	9120 nM
N#C[C@@]1(c2ccc3c(N)ncnn23)O[C@H](CO)[C@@H](O)[C@H]1O	viral replication, inhibitor, qPCR	Vero C1008	48 h	EC90	770 nM
CC(C)=CCc1c(O)ccc(C(=O)/C=C/c2ccc(O)cc2)c1O	cytopathic effect, inhibitor	Vero C1008	3.125 µM	inhibition	0%
